pKi: −log10 of the molar value. The source made the active and inactive calls. No cut-off for these calls is given here.
Target: T1, Corticotropin-releasing factor receptor 1 (Homo sapiens, UniProt P34998)
T1 sequence (P34998 whole entry): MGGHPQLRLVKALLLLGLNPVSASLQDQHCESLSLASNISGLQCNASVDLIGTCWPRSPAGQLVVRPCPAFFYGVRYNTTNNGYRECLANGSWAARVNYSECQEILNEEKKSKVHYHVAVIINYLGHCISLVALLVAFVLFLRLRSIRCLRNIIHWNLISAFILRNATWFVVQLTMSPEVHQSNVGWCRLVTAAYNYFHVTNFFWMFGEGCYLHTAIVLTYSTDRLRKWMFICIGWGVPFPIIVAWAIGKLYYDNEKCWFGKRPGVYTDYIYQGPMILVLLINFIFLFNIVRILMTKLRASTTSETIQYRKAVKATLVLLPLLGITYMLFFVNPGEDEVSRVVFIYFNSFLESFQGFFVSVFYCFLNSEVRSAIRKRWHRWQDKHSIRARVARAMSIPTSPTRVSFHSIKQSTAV
Assay: Displacement of [125I]Tyr-o-CRF from human CRFR1 expressed in human IMR32 cells
Type: cell-based, IMR-32
Details: not given
Summary of the method: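 Radioligand displacement of [125I]-Tyr-o-CRF from human CRF1 receptor expressed endogenously on intact IMR-32 human neuroblastoma cells. The protocol follows an earlier report.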

First: Cc1cc(C)c(N2CCCn3c2nc(C(F)(F)F)c3CN(CCc2ccccc2)CC(F)(F)F)c(C)c1
Second: CCCN(CCc1ccccc1)Cc1c(C(F)(F)F)nc2n1CCCN2c1c(C)cc(C)cc1C
The pKi of the first is 0.25 log units higher: 7.42 for the first, 7.17 for the second.

First: CCCN(CC1CC1)C(=O)c1c(C(F)(F)F)nc2n1CCCN2c1c(C)cc(C)cc1C
Second: CCCN(CC1CC1)C(=O)c1c(C)nc2n1CCCN2c1c(C)cc(C)cc1C
The pKi of the first is higher: 5.92 for the first, < 5.30 for the second. The first binds more tightly here.

`CCCCN(CC)C(=O)c1c(CC)nc2n1CCC(=O)N2c1c(C)cc(C)cc1C` and `CCCN(CCC)C(=O)c1c(CC)nc2n1CCC(=O)N2c1c(C)cc(C)cc1C` cannot be ordered by pKi: < 5.30 for the first, < 5.30 for the second.

`CCCN(Cc1c(C(F)(F)F)nc2n1CCCN2c1c(C)cc(C)cc1C)CC1CCC1` and `CCCN(Cc1c(C(F)(F)F)nc2n1CCCN2c1c(C)cc(C)cc1C)CC1CC1` are within 0.2 log units of each other in pKi: 7.68 for the first, 7.49 for the second.

First: Cc1cc(C)c(N2CCCn3c2nc(C(F)(F)F)c3CN2CCSCC2)c(C)c1
Second: Cc1cc(C)c(N2CCCn3c2nc(C(F)(F)F)c3CN2CCOCC2)c(C)c1
The pKi of the first is 0.54 log units higher: 6.36 for the first, 5.82 for the second.

First: CCCN(Cc1ccccc1)C(=O)c1c(C)nc2n1CCCN2c1c(C)cc(C)cc1C
Second: CCCN(CCc1ccccc1)C(=O)c1c(C)nc2n1CCCN2c1c(C)cc(C)cc1C
The pKi of the first is lower: < 5.30 for the first, 5.77 for the second.

`CCCN(CC1CC1)C(=O)c1c(CC)nc2n1CCC(=O)N2c1c(C)cc(C)cc1C` and `CCCN(CC1CC1)C(=O)c1c(C)nc2n1CCC(=O)N2c1c(C)cc(C)cc1C` cannot be ordered by pKi: < 5.30 for the first, < 5.30 for the second.

Going from `Cc1cc(C)c(N2CCCn3c2nc(C(F)(F)F)c3CN(CC2CCC2)CC(F)(F)F)c(C)c1` to `Cc1cc(C)c(N2CCCn3c2nc(C(F)(F)F)c3CN(CC2CC2)CC(F)(F)F)c(C)c1`, the pKi rises from 7.57 to 8.10 (0.53 log units).

`CCCN(CCC(F)(F)F)Cc1c(C(F)(F)F)nc2n1CCCN2c1c(C)cc(C)cc1C` and `C=CCN(CCC)Cc1c(C(F)(F)F)nc2n1CCCN2c1c(C)cc(C)cc1C` are within 0.2 log units of each other in pKi: 7.20 for the first, 7.32 for the second.

`CCCN(CC1CC1)C(=O)c1c(CC)nc2n1CCCN2c1c(C)cc(C)cc1C` and `CCCN(CC1CCC1)C(=O)c1c(C)nc2n1CCCN2c1c(C)cc(C)cc1C` are within 0.2 log units of each other in pKi: 5.64 for the first, 5.48 for the second.

`C=CCN(CC=C)C(=O)c1c(C)nc2n1CCC(=O)N2c1c(C)cc(C)cc1C` and `C=CCN(CC=C)C(=O)c1c(CC)nc2n1CCC(=O)N2c1c(C)cc(C)cc1C` cannot be ordered by pKi: < 5.30 for the first, < 5.30 for the second.

Compared with `CCN(Cc1c(C(F)(F)F)nc2n1CCCN2c1c(C)cc(C)cc1C)CC1CC1`, `Cc1cc(C)c(N2CCCn3c2nc(C(F)(F)F)c3CN(CC2CC2)CC(F)(F)C(F)(F)F)c(C)c1` is 0.34 log units higher in pKi: 7.51 for the first, 7.85 for the second. The second binds more tightly here.

`Cc1cc(C)c(N2C(=O)CCn3c2nc(C)c3C(=O)N2CCOCC2)c(C)c1` and `Cc1cc(C)c(N2C(=O)CCn3c2nc(C)c3C(=O)N2CCN(c3ccccc3F)CC2)c(C)c1` cannot be ordered by pKi: < 5.30 for the first, < 5.30 for the second.

`Cc1cc(C)c(N2CCCn3c2nc(C(F)(F)F)c3CN2CC=CCC2)c(C)c1` and `Cc1cc(C)c(N2CCCn3c2nc(C(F)(F)F)c3CN2CCCCC2)c(C)c1` are within 0.2 log units of each other in pKi: 6.44 for the first, 6.61 for the second.

First: C=CCN(CC=C)C(=O)c1c(C(F)(F)F)nc2n1CCCN2c1c(C)cc(C)cc1C
Second: C=CCN(CCC)C(=O)c1c(C)nc2n1CCCN2c1c(C)cc(C)cc1C
The pKi of the first is higher: 7.72 for the first, < 5.30 for the second. The first binds more tightly here.

Compared with `Cc1cc(C)c(N2CCCn3c2nc(C)c3C(=O)N(CC2CC2)CC2CC2)c(C)c1`, `CCCN(CCC)C(=O)c1c(C)nc2n1CCC(=O)N2c1c(C)cc(C)cc1C` is lower in pKi: 5.47 for the first, < 5.30 for the second. The first binds more tightly here.

`Cc1cc(C)c(N2CCCn3c2nc(C(F)(F)F)c3CN2CCCN(C)CC2)c(C)c1` and `CCc1nc2n(c1C(=O)N(CC)Cc1ccccc1)CCC(=O)N2c1c(C)cc(C)cc1C` cannot be ordered by pKi: < 5.30 for the first, < 5.30 for the second.

Test system: not listed separately
Assay: Ratio of drug level in mouse brain to plasma at 32 mg/kg, ip after 1 hr
Type: ADME, organism-based
Design: dose 32 mg/kg, route intraperitoneal
Details: not given
Summary of the method: (§1)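 Mice were dosed ip at 32 mg/kg in cremophor/DMSO/water (1:1:8). Brain and plasma were sampled at 30 min and 1 h after dosing. Brain level is given as ng compound per g brain, alongside the brain/plasma concentration ratio.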

In the case of `CCCN(Cc1c(C(F)(F)F)nc2n1CCCN2c1c(C)cc(C)cc1C)CC1CC1`, the Kp at 1 h was 1.

Test system: not listed separately
Assay: Drug level in mouse brain at 32 mg/kg, ip after 30 mins
Type: ADME, organism-based
Design: dose 32 mg/kg, route intraperitoneal
Details: read-out: Drug uptake
Summary of the method: as §1

Work on `CCCN(Cc1c(C(F)(F)F)nc2n1CCCN2c1c(C)cc(C)cc1C)CC1CC1` yielded a concentration at 0.5 h of 352 ng/g.

Test system: not listed separately
Assay: Ratio of drug level in mouse brain to plasma at 32 mg/kg, ip after 30 mins
Type: ADME, organism-based
Design: dose 32 mg/kg, route intraperitoneal
Details: not given
Summary of the method: as §1

Compound `CCCN(Cc1c(C(F)(F)F)nc2n1CCCN2c1c(C)cc(C)cc1C)CC1CC1` has a Kp at 0.5 h of 1.2.

Test system: Mus musculus
Assay: Anxiolytic activity in ip dosed mouse assessed as decrease reduction of stretched attenuated postures by canopy test
Type: functional
Details: not given
Summary of the method: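 Mouse canopy test for anxiety-like behaviour. Compound was given ip in cremophor/DMSO/water (1:1:8) at several doses. The read-out was the total count of stretched attend postures. The protocol follows an earlier report.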

In the case of `CCCN(Cc1c(C(F)(F)F)nc2n1CCCN2c1c(C)cc(C)cc1C)CC1CC1`, the Activity was “Active”.

Test system: not listed separately
Assay: Drug level in mouse brain at 32 mg/kg, ip after 1 hr
Type: ADME, organism-based
Design: dose 32 mg/kg, route intraperitoneal
Details: read-out: Drug uptake
Summary of the method: as §1

Work on `CCCN(Cc1c(C(F)(F)F)nc2n1CCCN2c1c(C)cc(C)cc1C)CC1CC1` yielded a concentration at 1 h of 217 ng/g.

— ChEMBL document CHEMBL1155435, “Design, synthesis and evaluation of constrained tetrahydroimidazopyrimidine derivatives as antagonists of corticotropin-releasing factor type 1 receptor (CRF1R)” (Bioorg Med Chem Lett, 2010)
